# NPY Y1 blocker = NPY-Y1 (human) receptor antagonism. HEK293-CNG Y1 cells, membrane potential fluorescence; NPY at EC95, then isoproterenol. AID 1040. actives 1% (n = 200,000). inhibition, % at 3.6 µM. P25929;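 active = inhibition above the campaign mean inhibition of all tested compounds plus 3 SD, cut at about 20% in these data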
# Target sequence (P25929 whole entry, looked up): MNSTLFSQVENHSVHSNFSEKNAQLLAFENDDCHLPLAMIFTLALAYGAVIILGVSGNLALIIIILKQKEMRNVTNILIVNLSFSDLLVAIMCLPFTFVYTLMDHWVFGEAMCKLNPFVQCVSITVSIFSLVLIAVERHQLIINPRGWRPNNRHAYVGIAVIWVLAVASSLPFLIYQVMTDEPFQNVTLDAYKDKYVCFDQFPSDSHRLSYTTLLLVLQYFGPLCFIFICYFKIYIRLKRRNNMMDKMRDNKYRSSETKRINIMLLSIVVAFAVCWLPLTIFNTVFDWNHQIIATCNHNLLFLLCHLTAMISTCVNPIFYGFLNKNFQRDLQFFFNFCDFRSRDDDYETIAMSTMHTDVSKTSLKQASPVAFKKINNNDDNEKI
#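 Material: HEK293 Y1/CNG channel cell line | Also added: NPY (25 nM), isoproterenol (1 µM), Ro 20-1724 (25 µM) | Compound: One concentration, 3.6 µM, in 0.4% DMSO | Schedule: 3 h dye uptake, 1 h room-temperature compound, 45 min post-isoproterenol | Signal: Membrane-potential fluorescent dye readout | Read-out: % inhibition of NPY effect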
# NPY-Y2 PAM-ag = human NPY-Y2 potentiation or agonism, primary screen; P49146; cells expressing NPY-Y2, potentiator/agonist read-out; AID 1359; activation, % at 3.6 µM; actives 0.45% (n = 220,000); in the data active = activation above about 27%;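 also: cells stimulated with NPY near EC25 plus isoproterenol at EC100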
# NPY1 pot ag = potentiates or activates human NPY-Y1 receptor | P25929 | NPY-Y1 expressing cells, potentiator/agonist activation | activation, % at 3.6 µM | actives 0.37% (n = 220,000); in the data active = activation above about 33%, passing the limit was not always enough;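 also: cells stimulated with NPY at EC10 then isoproterenol at EC100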
# NPY-Y2 antag = NPY-Y2 (human) receptor antagonism; NPY-Y2 expressing cells, antagonist mode; P49146; AID 793; actives 0.99% (n = 140,000); inhibition, % at 2.7 µM; in the data active = inhibition above about 17%
# WT yeast gro inh = growth inhibition of WT yeast, mitochondrial fusion screen; mitochondrial fusion phenotypic screen, WT strain; inhibition, % at 10 µM; actives 2.1% (n = 190,000); AID 1362; in the data active = inhibition above about 58%; tested in S. cerevisiae
# RAM network inh = yeast RAM network inhibition | S. cerevisiae dse1pr::URA3 reporter, 5-FOA growth OD615, 2 d; analog-sensitive cbk1-as2 kinase mutant strain | inhibition, % at 50 µM | actives 1.8% (n = 190,000) | AID 868;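 active = inhibition above a set limit, 3 SD over mean compound inhibition, cut at about 8.4% in these data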;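 also: inhibition rescues growth on 5-FOA so higher OD means more RAM inhibition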
# A number is an active result; 0 = inactive; - = no result shown. In the library only some 4.9% were active in any assay of this set; here they are far more common.
SMILES,NPY Y1 blocker,NPY-Y2 PAM-ag,NPY1 pot ag,NPY-Y2 antag,WT yeast gro inh,RAM network inh
CCOc1ccc2nc(NCCCNS(=O)(=O)c3ccc(F)cc3)c(C#N)cc2c1,0,0,0,0,0,0
COc1ccc(S(=O)(=O)NCCc2nnc3ccc(SCc4cccnc4)nn23)cc1,0,0,0,-,0,0
CCC(C(=O)OCC(=O)Nc1ccc(Cl)c(S(=O)(=O)N(C)C)c1)c1ccccc1 (configuration not stated),0,0,0,0,0,10
CC(C)N(Cc1nc(-c2ccccc2)no1)C(=O)C(Cl)(Cl)Cl,0,0,0,-,72.1,0
NS(=O)(=O)c1cccc(NC(=O)COC(=O)C2CCCCC2)c1,0,0,0,-,0,0
COc1ccc(OCc2nnc(SCC(N)=O)n2-c2ccccc2OC)cc1,0,0,0,0,0,0
O=C(Nc1ccccc1C(=O)Nc1nnc(C(F)(F)F)s1)c1ccccc1,-,0,0,-,-,-
O=C(c1c(F)c(F)c(F)c(F)c1F)N(Cc1ccccc1)Cc1ccccc1,0,0,0,0,66,0
Cc1cccc(NC(=S)NNC(=O)c2ccc(O)cc2O)c1C,0,0,0,-,0,0
COc1ccccc1OCCCn1c(C)c(C#N)c2ccccc21,0,0,0,0,0,11
CC(C)(C)NC(=O)CSCc1c(Cl)cccc1Cl,0,0,0,0,0,0
Cn1c(=O)c2c(nc(NCc3ccc4c(c3)OCO4)n2C)n(C)c1=O,0,0,0,0,0,0
COc1ccc([N+](=O)[O-])cc1NC(=O)CSc1ncccn1,0,0,0,-,0,0
O=C(CSc1nnc(-c2ccc(Cl)cc2)n1Cc1ccco1)NCc1ccc2c(c1)OCO2,42,0,0,41,0,0
Cc1nc2cc(-c3cccs3)nn2c(NCC(C)(C)CN(C)C)c1C,0,0,0,-,0,0
CC(=O)c1cccc(N(C(=O)CS(=O)CC(=O)Nc2ccc(F)cc2)C(C(=O)NC2CCCCC2)c2ccc(C)o2)c1 (configuration not stated),0,0,0,0,0,0
Cc1[nH]n(C(C)(C)C)c(=O)c1Sc1ccc(Cl)cc1,0,0,0,0,61,0
Cc1ccc(/C=[N+](\[O-])c2ccc(N(C)C)cc2)c2nsnc12,0,0,0,-,77,0
CN=c1scc(-c2ccccc2Br)n1/N=C/c1ccc[nH]1,0,0,0,-,73,0
O=C(Nc1ccc(Cl)c(Cl)c1)Nc1ccccc1C(=O)O,0,0,0,-,0,0
COc1ccc2c(c1)c(CC(=O)Nc1ccccc1OC)c(C)n2C(=O)c1ccc(Cl)cc1,20,0,0,18,0,0
COc1ccc(CNC(=O)C(c2cccs2)N(Cc2ccco2)C(=O)Cc2cccs2)cc1 (configuration not stated),0,0,0,0,0,11
CCOC(=O)CN1C(=O)C(CC)Oc2ccc(Cl)cc21 (configuration not stated),0,0,0,0,0,0
COc1ccc(C(C)(C)C)cc1NC(=O)c1cncc(Br)c1,0,0,0,0,76,0
C=CCn1c(SCC(=O)NCc2ccccc2)nnc1-c1ccccc1O,0,0,0,0,0,0
SMILES,NPY Y1 blocker,NPY-Y2 PAM-ag,NPY1 pot ag,NPY-Y2 antag,WT yeast gro inh,RAM network inh
O=S(=O)(NCC(Nc1ccccc1)c1ccccc1)c1ccc(Cl)cc1 (configuration not stated),0,0,0,0,0,9.2
c1ccc(CCNc2ncnc3scc(C4COc5ccccc5O4)c23)cc1 (configuration not stated),0,0,0,0,69,0
Cc1cc(C)c(COc2ccc(/C=N/n3c(C)n[nH]c3=S)cc2)c(C)c1,0,0,0,0,91.4,0
Nc1cc(-c2cccc(Br)c2)nn1Cc1ccccc1,0,0,0,0,0,0
Nc1ccc(-c2cc(-c3ccc(N)cc3)nc(-c3ccccc3)n2)cc1,0,39,46,0,0,0
O=C1c2ccccc2C(=O)N1CC#CCN1CCN(C(c2ccccc2)c2ccccc2)CC1,0,0,0,0,67.6,0
COC(=O)c1ccc(C(=O)OC)c(NC(=O)CSCc2ccc(Br)cc2)c1,0,0,0,0,0,11
Cc1sc(-n2c(C)ccc2C)c(C#N)c1C,0,0,0,0,0,0
Cc1cccc(C)c1NC(=O)C(NC(=O)c1ccccn1)c1ccc([N+](=O)[O-])cc1 (configuration not stated),0,0,0,0,0,0
N/C(=N\OC(=O)CN1C(=O)c2ccccc2C1=O)c1ccc(Cl)cc1,0,0,0,-,0,0
O=C(c1ccc(Cn2c(=S)[nH]c3ccc(Br)cc3c2=O)cc1)N1CCN(C2CCCCC2)CC1,0,0,0,-,73,0
N#Cc1c(-n2cccc2C=O)sc2c1CCCC2,0,0,0,-,0,0
CCn1c(SCC(=O)NCc2ccco2)nnc1-c1ccncc1,0,0,0,-,0,0
CCOc1ccc(C(=O)Nc2c3c(nn2-c2cccc(C)c2C)CS(=O)C3)cc1 (configuration not stated),0,0,0,0,0,0
CC(C)(C)c1ccc(-c2nc(-c3ccncc3)no2)cc1,0,0,0,0,62,0
Cc1cc(NCCCN2CCOCC2)n2nc(C)c(-c3ccccc3)c2n1,0,0,0,0,0,0
CC(Sc1nc(C(C)(C)C)cc(-c2ccccc2)c1C#N)C(=O)Nc1ccccc1 (configuration not stated),0,0,0,0,0,9.2
Cc1ccc(NC(=S)Nc2ccc(OC(F)F)c(Cl)c2)cc1F,0,0,0,-,85,0
COC(=O)c1ccc(/C=C(\C#N)c2nc3ccccc3s2)cc1,0,0,0,0,84,0
O=S(=O)(c1ccc2c(c1)OCCO2)N1CCC(c2nc3ccccc3s2)CC1,0,0,0,0,0,0
Cn1c2[n+](c3ccc(Cl)cc3c1=O)Cc1ccccc1-2,-,0,0,-,-,-
CCNS(=O)(=O)c1ccc(NS(=O)(=O)c2cc(C)ccc2C)cc1,0,0,0,0,0,0
Cc1cc(Br)c2c(c1)/C(=C/C(=O)c1cccs1)C(=O)N2,0,0,0,-,0,0
Cc1cc(C)c(C)c(OCCCOc2cccc3cccnc23)c1,0,0,0,0,89,0
COCCCn1c(SCC(=O)Nc2ccc(C(C)=O)cc2)nc2ccccc2c1=O,0,0,0,0,0,0
CCOC(=O)C1=NN(c2cccc(C)c2)C2(S1)SC(C(C)=O)=C(C)N2c1ccccc1 (configuration not stated),29,0,0,32,77,0
COc1ccc([N+](=O)[O-])cc1NC(=O)c1ccc(CN(c2ccc(C)c(C)c2)S(C)(=O)=O)cc1,0,0,0,0,0,9.7
C=CCc1c(C)nc2c(C(=O)O)cnn2c1C,0,0,0,0,0,0
CO/N=C(/CNC(=O)c1cccc(Cl)c1)c1ccc(Cl)cc1,0,0,0,0,0,0
